Converted amounts (≈) assume the structure as drawn. The source made the active and inactive calls. Unless noted, the calls are words filed in the database; no cut-off is given here.
Tests used:
[1] = tested on: Candida albicans; test: Antifungal activity against Candida albicans ATCC 10231 after 48 to 72 hrs by broth microdilution method; type: functional
Method in brief: (§1)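 Broth microdilution per NCCLS. Organisms were subcultured on Sabouraud agar. Inoculum was 5–7 colonies from YM agar in sterile water, adjusted to 0.5 McFarland at 530 nm (1–5×10⁶ cells/mL stock), held 30 min at RT, then diluted 1:50 in HEPES-buffered RPMI 1640. DMSO stocks were twofold-diluted, with final DMSO ≤1%. Plates ran 48–72 h at 35 °C, humid. MIC is the lowest concentration giving ≥80% growth reduction vs drug-free wells, scored visually. Fluconazole or amphotericin B ran as drug control.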

[2] = tested on: Nakaseomyces glabratus; test: Antifungal activity against Candida glabrata ATCC 48435 after 48 to 72 hrs by broth microdilution method; type: functional; method in brief: as §1
[3] = tested on: Nakaseomyces glabratus; test: Antifungal activity against Candida glabrata ATCC 48435 at 16 ug/ml after 48 to 72 hrs by broth microdilution method; type: functional
[4] = tested on: Candida albicans; test: Antifungal activity against Candida albicans ATCC 10231 at 62 ug/ml after 48 to 72 hrs by broth microdilution method; type: functional
[5] = Cytotoxicity against african green monkey Vero cells assessed as cell viability at 2 to 200 ug/ml after 24 hrs by MTT assay; type: cell-based; conditions: chlorocebus sabaeus, read-out: Activity
Method in brief: (§2)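 MTT (tetrazolium) assay in Vero and HepG2 cells. Cells were pre-grown 24 h at 37 °C/5% CO₂ in DMEM with 10% FBS. Compounds diluted in media at the fungal MIC and at 5×, 10× and 100× MIC, then exposed 24 h. Dye was added for 1–4 h, then stop solution for 1 h at RT; A570 read. Viability was taken as % of 1% DMSO no-drug wells, with 0.1% saponin as death control. Triplicate, mean ± SD.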

[6] = tested on: HepG2; test: Cytotoxicity against human HepG2 cells assessed as cell viability at 2 to 200 ug/ml after 24 hrs by MTT assay; type: cell-based; conditions: hepg2, 24 h; method in brief: as §2
[7] = Cytotoxicity against african green monkey Vero cells assessed as cell viability at 8 to 800 ug/ml after 24 hrs by MTT assay; type: cell-based; conditions: chlorocebus sabaeus, read-out: Activity; method in brief: as §2
[8] = tested on: HepG2; test: Cytotoxicity against human HepG2 cells assessed as cell viability at 8 to 800 ug/ml after 24 hrs by MTT assay; type: cell-based; conditions: hepg2, 24 h; method in brief: as §2
[9] = tested on: Candida albicans; test: Antifungal activity against Candida albicans ATCC 10231 at 8 ug/ml after 48 to 72 hrs by broth microdilution method; type: functional
[10] = Cytotoxicity against african green monkey Vero cells assessed as cell viability at 10 times MIC80 for fungus after 24 hrs by MTT assay; type: cell-based; conditions: chlorocebus sabaeus, read-out: Activity; method in brief: as §2
[11] = tested on: Candida albicans; test: Antifungal activity against Candida albicans SC5314 at 0.195 to 100 uM after 24 to 48 hrs in presence of 3% glycerol; type: functional, organism-based
Method in brief: (§3)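 Cells grown overnight in YPD at 30 °C, washed, then seeded at ~10³ cells/well (10⁴ cells/mL) in YPD (2% glucose), YPG (3% glycerol) or YPE (3% ethanol), pH 6.5. Drug at 0 and 0.195–100, final DMSO 0.5%. Two repeat experiments.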

[12] = tested on: Nakaseomyces glabratus; test: Antifungal activity against Candida glabrata CS 177.93 at 0.195 to 100 uM after 24 to 48 hrs in presence of 2% glucose; type: functional, organism-based; method in brief: as §3
[13] = tested on: Nakaseomyces glabratus; test: Antifungal activity against Candida glabrata CS 177.93 at 0.195 to 100 uM after 24 to 48 hrs in presence of 3% ethanol; type: functional, organism-based; method in brief: as §3
[14] = tested on: Candida albicans; test: Antifungal activity against Candida albicans SC5314 at 0.195 to 100 uM after 24 to 48 hrs in presence of 2% glucose; type: functional, organism-based; method in brief: as §3
[15] = tested on: Candida albicans; test: Antifungal activity against Candida albicans; type: functional, organism-based; method in brief: as §1
[16] = tested on: Candida albicans; test: Antifungal activity against Candida albicans SC5314 at 0.195 to 100 uM after 24 to 48 hrs in presence of 3% ethanol; type: functional, organism-based; method in brief: as §3
[17] = tested on: Nakaseomyces glabratus; test: Antifungal activity against Candida glabrata CS 177.93 at 0.195 to 100 uM after 24 to 48 hrs in presence of 3% glycerol; type: functional, organism-based; method in brief: as §3
[18] = tested on: Nakaseomyces glabratus; test: Antifungal activity against Candida glabrata ATCC 48435 at 31 ug/ml after 48 to 72 hrs by broth microdilution method; type: functional
[19] = tested on: Nakaseomyces glabratus; test: Antifungal activity against Candida glabrata ATCC 48435 at 62 ug/ml after 48 to 72 hrs by broth microdilution method; type: functional
[20] = tested on: Candida albicans; test: Antifungal activity against Candida albicans ATCC 10231 at 125 ug/ml after 48 to 72 hrs by broth microdilution method; type: functional, organism-based
Method in brief: (§4)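 Broth microdilution per NCCLS. Inocula come from 5–7 colonies on YM agar, suspended in sterile water and adjusted to 0.5 McFarland at 530 nm (stock 1×10⁶–5×10⁶ cells/mL), then diluted 1:50 in HEPES-buffered RPMI 1640. Compounds in DMSO (final ≤1%) are added as a 10-fold dilution into the suspension. Plates run 48–72 h at 35 °C, humid. Growth is scored visually; the endpoint is ≥80% reduction versus drug-free wells.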

[21] = tested on: Nakaseomyces glabratus; test: Antifungal activity against Candida glabrata ATCC 48435 at 125 ug/ml after 48 to 72 hrs by broth microdilution method; type: functional, organism-based; method in brief: as §4
[22] = tested on: Candida albicans; test: Antifungal activity against Candida albicans ATCC 10231 at 16 ug/ml after 48 to 72 hrs by broth microdilution method; type: functional

SMILES: O=C1NC(=O)C(/C=N/NC(=O)c2ccc([N+](=O)[O-])cc2)C(=O)N1
- MIC80 [1]: 62 µg/mL (≈ 194 µM)
- MIC80 [2]: 16 µg/mL (≈ 50.1 µM)
- inhibition at 16 µg/mL [3]: < 50%
- inhibition at 62 µg/mL [4]: < 50%

SMILES: C/C(=N\Nc1ccc([N+](=O)[O-])cc1)C1C(=O)NC(=O)NC1=O
- viability at 24 h [5]: 35%
- MIC80 [1]: 2 µg/mL (≈ 6.55 µM)
- Activity [6]: Toxic
- MIC80 [2]: 2 µg/mL (≈ 6.55 µM)

SMILES: CN1C(=O)C(/C=N/c2ccccc2O)C(=O)N(C)C1=O
- MIC80 [1]: 8 µg/mL (≈ 29.1 µM)
- viability at 24 h [7]: 35%
- Activity [8]: Toxic
- MIC80 [2]: inactive
- inhibition at 8 µg/mL [9]: < 50%

SMILES: C/C(=N\Nc1ccccc1)C1C(=O)N(C)C(=O)N(C)C1=O
- viability at 24 h [5]: 35%
- MIC80 [1]: 2 µg/mL (≈ 6.94 µM)
- Activity [6]: Toxic
- MIC80 [2]: 2 µg/mL (≈ 6.94 µM)

SMILES: CN/N=C/C1C(=O)N(C)C(=O)N(C)C1=O
- MIC80 [1]: 62 µg/mL (≈ 292 µM)
- MIC80 [2]: 125 µg/mL (≈ 589 µM)
- inhibition at 62 µg/mL [4]: < 50%

SMILES: CN1C(=O)C(/C=N/Nc2ccc([N+](=O)[O-])cc2)C(=O)N(C)C1=O
- viability at 24 h [10]: 80%
- MIC80 [1]: 2 µg/mL (≈ 6.26 µM)
- Activity [6]: Toxic
- MIC80 [2]: 2 µg/mL (≈ 6.26 µM)

SMILES: CN1C(=O)C(/C=N/NC(=O)c2ccc([N+](=O)[O-])cc2)C(=O)N(C)C1=O
- MIC80 [1]: 62 µg/mL (≈ 179 µM)
- MIC80 [2]: 125 µg/mL (≈ 360 µM)
- inhibition at 62 µg/mL [4]: < 50%

SMILES: O=C1NC(=O)C(/C=N/Nc2ccc([N+](=O)[O-])cc2)C(=O)N1
- Activity [11]: Active
- viability at 24 h [10]: 80%
- Activity [12]: Active
- MIC80 [1]: 2 µg/mL (≈ 6.87 µM)
- Activity [13]: Active
- Activity [14]: Active
- Activity [6]: Toxic
- Activity [15]: Dose-dependent effect
- MIC80 [2]: 1 µg/mL (≈ 3.43 µM)
- Activity [16]: Active
- Activity [17]: Active

SMILES: CN/N=C(\C)C1C(=O)NC(=O)NC1=O
- MIC80 [1]: inactive
- inhibition at 31 µg/mL [18]: < 50%
- MIC80 [2]: 31 µg/mL (≈ 156 µM)

SMILES: COc1ccc(C(=O)N/N=C/C2C(=O)NC(=O)NC2=O)cc1
- MIC80 [1]: inactive
- inhibition at 62 µg/mL [19]: < 50%
- MIC80 [2]: 62 µg/mL (≈ 204 µM)

SMILES: O=C1NC(=O)C(/C=N/c2ccccc2O)C(=O)N1
- MIC80 [1]: 8 µg/mL (≈ 32.4 µM)
- MIC80 [2]: inactive
- inhibition at 8 µg/mL [9]: < 50%

SMILES: COc1ccc(C(=O)C2C(=O)N(C)C(=O)N(C)C2=O)cc1
- Activity [20]: inactive
- Activity [21]: inactive

SMILES: COc1ccc(C(=O)N/N=C/C2C(=O)N(C)C(=O)N(C)C2=O)cc1
- MIC80 [1]: 62 µg/mL (≈ 187 µM)
- MIC80 [2]: 31 µg/mL (≈ 93.3 µM)
- inhibition at 62 µg/mL [4]: < 50%

SMILES: CN1C(=O)C(/C=N/Nc2ccccc2)C(=O)N(C)C1=O
- viability at 24 h [10]: 80%
- MIC80 [1]: 4 µg/mL (≈ 14.6 µM)
- Activity [6]: Toxic
- MIC80 [2]: 2 µg/mL (≈ 7.29 µM)

SMILES: O=C1NC(=O)C(C(=O)c2ccc(O)cc2)C(=O)N1
- Activity [20]: inactive
- Activity [21]: inactive

SMILES: CN1C(=O)C(C(=O)c2ccc([N+](=O)[O-])cc2)C(=O)N(C)C1=O
- Activity [20]: inactive
- Activity [21]: inactive

SMILES: Cc1ccc(S(=O)(=O)N/N=C/C2C(=O)NC(=O)NC2=O)cc1
- MIC80 [1]: 16 µg/mL (≈ 49.3 µM)
- inhibition at 16 µg/mL [22]: < 50%
- MIC80 [2]: inactive
